The target in series [1] is T1, CAAX prenyl protease 2 (Homo sapiens) (UniProt Q9Y256).
T1 sequence (whole entry): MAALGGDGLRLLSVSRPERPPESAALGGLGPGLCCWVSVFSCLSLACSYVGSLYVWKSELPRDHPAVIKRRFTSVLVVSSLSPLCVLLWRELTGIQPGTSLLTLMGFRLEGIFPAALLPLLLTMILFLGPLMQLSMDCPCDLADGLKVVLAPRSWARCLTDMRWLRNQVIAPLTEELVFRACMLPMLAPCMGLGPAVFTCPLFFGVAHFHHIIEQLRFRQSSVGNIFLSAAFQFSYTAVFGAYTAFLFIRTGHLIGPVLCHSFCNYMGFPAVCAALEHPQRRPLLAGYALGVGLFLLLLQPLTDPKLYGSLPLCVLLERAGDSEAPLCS
Description: Effect on EGFP-H-Ras plasma membrane association in human HCT116 cells at 25 uM after 20 hrs by fluorescence assay. The settings on record: HCT-116.

The test system of series [2] is Protein farnesyltransferase (Rattus norvegicus). Description: Inhibition of protein farnesyltransferase (rat) at 50 uM measured every 40 seconds for 60 mins.
The target in series [3] is T1, CAAX prenyl protease 2 (Homo sapiens). Description: Inhibition of human Rce1-mediated CaaX protease activity using […] and […] as substrate assessed as residual activity at 10 uM measured every 30 to 60 seconds for 60 mins. Put shortly: (§1)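 Membranes from yeast SM3614 (ste24 rce1 null) overexpressing human Rce1, 0.25 mg/mL final in 200 mM Tris pH 7.5, 200 mM NaCl, 1 mg/mL BSA. […] Reaction started with 20 μM ABZ-KSKTKC(farnesyl)QLIM. Fluorescence (ex 320/em 420) read every 30–60 s for 60 min at 30 °C. Initial velocities trypsin-normalised; activity given as % of DMSO control.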

The target of the next series is T2, CAAX prenyl protease 2 (Homo sapiens, UniProt Q9Y256).
T2 sequence (Q9Y256 whole entry): T1 sequence (whole entry)
As to the kind of experiment: Inhibition of human Rce1-mediated CaaX protease activity using ABZ-KSKTKC(farnesyl)QIIM and ABZ-KSKTKC(farnesyl)VIQI as substrate assessed as residual activity measured every 30 to 60 seconds for 60 mins. The method in brief: as §1

The nature of series [4]: Cytotoxicity against human HCT116 cells assessed as cell death at 25 uM after 20 hrs by celltiter blue assay (reference value: 0.4%). The settings on record: hct-116, 20 h. It is filed as cell-based. Put shortly: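 HCT-116 cells grown in DMEM with 10% FBS and 1% NEAA at 37 °C, 5% CO2, seeded 7 × 10^3 per well, exposed 20 h to 25 μM compound (0.4% DMSO vehicle; untreated control). CellTiter-Blue added for 4 h, fluorescence read at 560/590 nm. Values relative to untreated cells, mean of three independent experiments with SEM.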

Series [5] addresses T1, CAAX prenyl protease 2 (Homo sapiens). Description: Effect on EGFP-N-Ras plasma membrane association in human HCT116 cells at 25 uM after 20 hrs by fluorescence assay. Particulars: HCT-116.
For series [6], the target named is T3, CAAX prenyl protease 1 homolog (Homo sapiens) (UniProt O75844).
T3 sequence (whole entry): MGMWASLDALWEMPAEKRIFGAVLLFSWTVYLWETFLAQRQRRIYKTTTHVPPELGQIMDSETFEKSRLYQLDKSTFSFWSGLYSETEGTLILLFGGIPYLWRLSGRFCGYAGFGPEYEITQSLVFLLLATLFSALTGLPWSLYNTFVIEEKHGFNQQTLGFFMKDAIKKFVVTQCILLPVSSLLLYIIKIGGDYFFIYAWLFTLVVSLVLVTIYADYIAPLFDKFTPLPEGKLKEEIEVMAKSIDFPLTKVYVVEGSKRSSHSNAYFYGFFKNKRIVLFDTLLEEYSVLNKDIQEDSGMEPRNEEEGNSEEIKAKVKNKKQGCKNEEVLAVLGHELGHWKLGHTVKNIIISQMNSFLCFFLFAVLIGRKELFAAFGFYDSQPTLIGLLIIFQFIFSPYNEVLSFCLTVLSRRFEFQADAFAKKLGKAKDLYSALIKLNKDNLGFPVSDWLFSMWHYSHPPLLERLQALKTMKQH
Description: Inhibition of human FACE1-mediated CaaX protease activity at 10 uM measured every 30 to 60 seconds for 60 mins. Put shortly:
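Human Ste24 overexpressed in yeast strain SM3614 (ste24 rce1 null); membranes 0.25 mg/mL final in 200 mM Tris pH 7.5, 200 mM NaCl, 1 mg/mL BSA. Pretreated 15 min at 30 °C with 10 μM compound in duplicate, then 20 μM ABZ-KSKTKC(farnesyl)VIQL substrate added. Fluorescence (ex 320/em 420) read every 30–60 s for 60 min at 30 °C. Initial velocities normalised via trypsin-digest maximum fluorescence and expressed as % of DMSO control. SD shown.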

For series [7], the target named is T1, CAAX prenyl protease 2 (Homo sapiens). As to the kind of experiment: Inhibition of Rce1 in human HCT116 cells assessed as mislocalization of EGFP-K-Ras in plasma membrane at 25 uM after 20 hrs by fluorescence assay. The settings on record: HCT-116.

From ChEMBL document CHEMBL3739299, “8-Hydroxyquinoline-based inhibitors of the Rce1 protease disrupt Ras membrane localization in human cells” (Bioorg Med Chem, 2016) come the findings set out here.

pIC50: −log10 of the molar value. The source made the active and inactive calls. The calls are words filed in the database; no cut-off is given here.

By pIC50 is commonly meant −log10 of the IC50, conventionally taken in molar units. For the compound `Oc1c(C(Nc2ccccc2)c2ccccc2)ccc2cccnc12` (centres undefined), the PM association came to 14% in series [1] and 10% in series [5]. Moreover, the inhibition entry in series [2] and in series [6] was “inactive” throughout. Also, the Activity in series [3] worked out at 39%. The negative-log IC50 (pIC50) at CAAX prenyl protease 2 was 5.05. In addition, the Cell death in series [4] is given as < 10%.
For `O=C(O)c1ccc(NC(c2ccc(Br)cc2)c2ccc3cccnc3c2O)cc1` (centres undefined), the inhibition result in series [2] and in series [6] was “inactive” in each case. For the same compound, the Activity in series [3] is 23%. Also, the pIC50 on CAAX prenyl protease 2 was 5.17. Further, the Cell death in series [4] came out at 25%. The K-Ras plasma membrane association in series [7] was 16%.
As for `O=C(O)c1cccc(NC(c2ccccc2)c2ccc3ccccc3c2O)c1` (centres undefined), the inhibition entry in series [2] and in series [6] was “inactive” each time. The Activity in series [3] worked out at 23%. The pIC50 on CAAX prenyl protease 2 is 5.28. In series [4], the Cell death is given as < 10%.
On to `O=C(O)c1ccc(NC(c2ccc3ccccc3c2O)c2c(F)cc(Br)cc2F)cc1` (centres undefined), for which the Activity in series [3] is 21%. Moreover, the negative-log IC50 (pIC50) on CAAX prenyl protease 2 was 5.42. For the same compound, the Cell death in series [4] is reported as < 10%. For the same compound, the inhibition entry in series [6] was “inactive”.
On to `Oc1c(C(Nc2ccccc2)c2ccccc2)cc(Br)c2ccccc12` (centres undefined), for which the Activity in series [3] was 27%. For the same compound, on CAAX prenyl protease 2, the pIC50 is 5.27. Moreover, the Cell death in series [4] is recorded as < 10%. Besides, in series [6], the inhibition entry is “inactive”.
As to `O=C(O)c1ccc(NC(c2ccc(Br)cc2)c2ccc3ccccc3c2O)cc1` (centres undefined), the Activity in series [3] worked out at 23%. In addition, at CAAX prenyl protease 2, the pIC50 was 5.41. For the same compound, the Cell death in series [4] is < 10%. Further, the inhibition entry in series [6] is “inactive”.
Consider `Oc1c(C(Nc2ccccc2)c2c(F)cc(Br)cc2F)ccc2ccccc12` (centres undefined), for which the Activity in series [3] stood at 45%. Besides, on CAAX prenyl protease 2, the pIC50 was 5.03. Moreover, the Cell death in series [4] is on record as 40%. Also, the inhibition result in series [6] is “inactive”.
